In one assay the test system is BT-474. Briefly: Cytotoxicity against human BT474 cells after 3 days by MTT assay. It counts as functional, cell-based. To be noted: BT-474, 72 h. The method in brief:
(§1)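 Cells were cultured per supplier instructions at 2–4 × 10⁴ cells/well in medium with 10% (v/v) FBS, overnight at 37 °C under 5% CO₂. Compounds were then added, and after 3 days MTT was added to 0.5 mg/mL final for 4 h. Medium was replaced for solubilization with glycine pH 10.5. Doxorubicin was the positive control, and IC₅₀ values were derived.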

The next assay relates to KB. Briefly: Cytotoxicity against human KB cells after 3 days by MTT assay. The class given is functional, cell-based. The settings on record: 72 h. The method in brief: as §1
For a further assay, the system named is MCF7. The assay is described as follows: Cytotoxicity against human MCF7 cells after 3 days by MTT assay. The settings on record: MCF7, 72 h. The class given is functional, cell-based. The method in brief: as §1
A short description of assay [1]: Cytotoxicity against human ChaGo cells after 3 days by MTT assay. The class given is functional, cell-based. The settings on record: 72 h. The method in brief: as §1
The target in assay [2] is DNA topoisomerase 2-alpha (Homo sapiens) (UniProt P11388). The assay is described as follows: Inhibition of human topoisomerase 2alpha-mediated relaxation of supercoiled pBR322 at 100 uM after 30 mins by electrophoresis analysis.
DNA topoisomerase 2-alpha (Homo sapiens), sequence (P11388 whole entry): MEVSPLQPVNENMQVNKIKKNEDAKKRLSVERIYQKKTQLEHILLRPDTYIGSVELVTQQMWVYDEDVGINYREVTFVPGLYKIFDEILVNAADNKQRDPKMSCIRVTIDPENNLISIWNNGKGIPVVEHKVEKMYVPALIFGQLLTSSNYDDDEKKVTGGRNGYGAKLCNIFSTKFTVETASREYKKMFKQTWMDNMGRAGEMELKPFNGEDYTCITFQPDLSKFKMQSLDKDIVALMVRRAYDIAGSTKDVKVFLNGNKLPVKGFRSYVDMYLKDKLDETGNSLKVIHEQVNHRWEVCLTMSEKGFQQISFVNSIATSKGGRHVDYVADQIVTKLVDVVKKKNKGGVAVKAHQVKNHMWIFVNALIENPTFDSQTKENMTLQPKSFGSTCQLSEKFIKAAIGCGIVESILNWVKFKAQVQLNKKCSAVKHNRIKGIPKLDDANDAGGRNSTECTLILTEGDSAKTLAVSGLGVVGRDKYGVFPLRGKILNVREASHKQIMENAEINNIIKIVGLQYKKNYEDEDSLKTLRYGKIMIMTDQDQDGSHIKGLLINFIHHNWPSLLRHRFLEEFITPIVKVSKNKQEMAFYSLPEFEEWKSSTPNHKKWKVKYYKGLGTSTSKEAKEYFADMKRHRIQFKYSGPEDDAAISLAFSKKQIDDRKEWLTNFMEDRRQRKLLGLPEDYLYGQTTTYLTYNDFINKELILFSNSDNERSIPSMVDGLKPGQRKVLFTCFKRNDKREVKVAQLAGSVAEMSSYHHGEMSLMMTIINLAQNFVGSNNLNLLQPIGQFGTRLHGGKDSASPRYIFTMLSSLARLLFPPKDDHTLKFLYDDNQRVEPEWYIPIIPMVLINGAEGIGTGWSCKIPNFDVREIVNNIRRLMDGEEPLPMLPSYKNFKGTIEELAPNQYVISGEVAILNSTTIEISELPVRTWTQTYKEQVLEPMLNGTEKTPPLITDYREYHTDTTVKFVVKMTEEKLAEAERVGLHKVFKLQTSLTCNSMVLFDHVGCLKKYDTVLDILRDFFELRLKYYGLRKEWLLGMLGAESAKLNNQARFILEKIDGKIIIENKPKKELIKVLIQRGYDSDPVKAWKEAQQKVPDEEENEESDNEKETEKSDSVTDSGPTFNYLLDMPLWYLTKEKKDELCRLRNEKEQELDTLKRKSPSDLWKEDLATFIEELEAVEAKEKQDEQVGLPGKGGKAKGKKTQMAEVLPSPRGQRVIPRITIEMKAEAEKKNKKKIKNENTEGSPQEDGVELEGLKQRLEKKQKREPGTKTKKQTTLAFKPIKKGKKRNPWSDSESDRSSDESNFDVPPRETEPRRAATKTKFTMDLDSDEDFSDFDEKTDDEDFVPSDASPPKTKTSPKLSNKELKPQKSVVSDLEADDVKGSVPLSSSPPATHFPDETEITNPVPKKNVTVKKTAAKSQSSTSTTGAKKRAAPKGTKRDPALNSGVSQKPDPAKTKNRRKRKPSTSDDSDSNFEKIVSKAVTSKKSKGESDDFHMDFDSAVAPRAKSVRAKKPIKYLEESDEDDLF
The nature of assay [3]: Cytotoxicity against human KATO cells after 3 days by MTT assay. The class given is functional, cell-based. The settings on record: 72 h. The method in brief: as §1
The next assay concerns NCI-H187. The assay is described as follows: Cytotoxicity against human NCI-H187 cells after 3 days by MTT assay. The class given is functional, cell-based. The settings on record: NCI-H187, 72 h. The method in brief: as §1
In another assay the test system is SW-620. Briefly: Cytotoxicity against human SW620 cells after 3 days by MTT assay. The class given is functional, cell-based. To be noted: SW-620, 72 h. The method in brief:
as §1

The test system of another assay is HepG2. Briefly: Cytotoxicity against human HepG2 cells after 3 days by MTT assay. It counts as functional, cell-based. To be noted: HepG2, 72 h. Summed up:
as §1

Assay [4] deals with Nucleic Acid. Briefly: Binding affinity to calf thymus DNA assessed as increase in melting temperature (reference value: 56.4 degC). The class given is nucleic-acid assay. The settings on record: Bos taurus.
In assay [5] the test system is Nucleic Acid. The assay is described as follows: Binding affinity to calf thymus DNA assessed as change in melting temperature. The class given is nucleic-acid assay. To be noted: Bos taurus.
Assay [6] deals with DNA topoisomerase 2-alpha (Homo sapiens) (UniProt P11388). The assay is described as follows: Inhibition of human topoisomerase 2alpha-mediated relaxation of supercoiled pBR322 at 20 uM after 30 mins by electrophoresis analysis.

The source of these data is ChEMBL document CHEMBL1806460, “Synthesis of rotenoid derivatives with cytotoxic and topoisomerase II inhibitory activities” (Bioorg Med Chem Lett, 2011).

With `COc1cc(OCC(O)CCl)c2c(c1)O[C@@H]1COc3cc(OC)c(OC)cc3[C@]1(O)C2=O` (mixture of isomers), the concentration for half-maximal inhibition (IC50) with BT-474 is 1.57 µM; in the assay with KB it was 14.8 µM; with MCF7, 24.9 µM; in assay [1], > 100 µM; in assay [3] it was 1.09 µM; in the assay with NCI-H187, 6.61 µM. The IC50 with SW-620 turned out to be 1.09 µM; with HepG2, 0.81 µM. Also, the inhibition in [2] stood at 58.3%.

With `COc1cccc2c1C(=O)c1c(O)c3c(c(O)c1C2=O)C[C@@](O)(C(=O)CO)C[C@@H]3O[C@H]1C[C@H](N)[C@H](O)[C@H](C)O1` [DOXORUBICIN], the IC50 with BT-474 is 0.07 µM; with KB it was 2.01 µM; in [1], 0.83 µM; in assay [3] it was 0.33 µM; in the assay on NCI-H187 it was 0.03 µM; in the assay with SW-620, 0.23 µM. The IC50 in the assay on HepG2 was 0.26 µM. The compound also gave an inhibition in assay [2] of 72.1%.

As for `COCC(O)COc1cc(OC)cc2c1C(=O)[C@@]1(O)c3cc(OC)c(OC)cc3OC[C@H]1O2` (mixture of isomers), the IC50 was > 100 µM in the assay with BT-474; 46.9 µM with KB; > 100 µM in the assay with MCF7; > 100 µM in [1]; > 100 µM in assay [3]; 11.7 µM with NCI-H187. The IC50 with SW-620 and with HepG2 was > 100 µM each time. Besides, in assay [2], the inhibition was 58.4%.

As for `COc1cc(OCC(O)CNCc2ccccc2)c2c(c1)O[C@@H]1COc3cc(OC)c(OC)cc3[C@]1(O)C2=O` (mixture of isomers), the half-maximal inhibitory concentration (IC50) with BT-474 stood at 0.62 µM; with KB, 32.3 µM; with MCF7 it was 34.6 µM; in [1] it was 31 µM; in assay [3], 0.67 µM; with NCI-H187 it was 35.5 µM. The figures for the IC50 in the assay on SW-620 and with HepG2 were 0.59 µM and 0.72 µM, respectively. In [2], the inhibition was 81.7%. Also, the Tm in the assay with Nucleic Acid [4] was determined as 68 °C. Moreover, the ΔTm in the assay on Nucleic Acid [5] was found to be 10.7 °C.

As for `COc1cc(OCC(O)CNCC(O)c2ccccc2)c2c(c1)O[C@@H]1COc3cc(OC)c(OC)cc3[C@]1(O)C2=O` (mixture of isomers), the IC50 is > 100 µM in the assay with BT-474; 46.4 µM in the assay with KB; > 100 µM in assay [1]; > 100 µM in assay [3]; 22.1 µM with NCI-H187; > 100 µM in the assay with SW-620. In addition, the IC50 in the assay with HepG2 is > 100 µM. Besides, the inhibition in [2] came to 60.4%.

Regarding `COc1cc(OCC(O)CN(CCO)CCO)c2c(c1)O[C@@H]1COc3cc(OC)c(OC)cc3[C@]1(O)C2=O` (stereo not given in full), the half-inhibitory concentration (IC50) (with BT-474; with KB; in the assay with MCF7; in assay [1]; in [3]; in the assay with NCI-H187) was > 100 µM in each case. Moreover, the IC50 in the assay on SW-620 and with HepG2 was > 100 µM throughout. Also, the inhibition in [2] was 49.1%.

With `COc1cc(OCC(O)CNCCc2ccccc2)c2c(c1)O[C@@H]1COc3cc(OC)c(OC)cc3[C@]1(O)C2=O` (mixture of isomers), the IC50 in the assay with BT-474 is > 100 µM; with KB, 23.5 µM; in the assay with MCF7, 3.05 µM; in [1] it was > 100 µM; in assay [3], > 100 µM; with NCI-H187 it was 13.6 µM. The IC50 with SW-620 and in the assay on HepG2 was > 100 µM each time. This compound registered an inhibition in [2] of 66.7%.

In the case of `COc1cc(OCC(O)CNCCN2CCOCC2)c2c(c1)O[C@@H]1COc3cc(OC)c(OC)cc3[C@]1(O)C2=O` (mixture of isomers), the IC50 in the assay on BT-474 stood at 0.45 µM; in the assay with KB, 26.3 µM; with MCF7, 36.8 µM; in [1], 40.2 µM; in assay [3], 1.94 µM; with NCI-H187, 4.7 µM. Further, the results for the IC50 in the assay on SW-620 and in the assay on HepG2 were 0.54 µM and 0.56 µM, respectively. This compound also came in with an inhibition in assay [2] of 77.1%. For the same compound, the Tm in the assay on Nucleic Acid [4] was 66.1 °C. Besides, the ΔTm in the assay with Nucleic Acid [5] amounted to 8.8 °C.

As to `COc1cc(OCC2CO2)c2c(c1)O[C@@H]1COc3cc(OC)c(OC)cc3[C@]1(O)C2=O` (mixture of isomers), the IC50 in the assay on BT-474 worked out at 0.45 µM; with KB, 32.9 µM; with MCF7, 5.63 µM; in assay [1], 0.57 µM; in [3], 0.63 µM; with NCI-H187 it was 27.8 µM. Besides, the concentration for half-maximal inhibition (IC50) in the assay with SW-620 turned out to be 0.38 µM; in the assay on HepG2, 0.55 µM. Further, in [2], the inhibition stood at 68.3%. Besides, the Tm with Nucleic Acid [4] came out at 59.3 °C. The ΔTm in the assay with Nucleic Acid [5] amounted to 2 °C.

On to `COc1cc(OCC(O)CO)c2c(c1)O[C@@H]1COc3cc(OC)c(OC)cc3[C@]1(O)C2=O` (mixture of isomers), for which the IC50 with BT-474 was > 100 µM; in the assay on KB it was 13.4 µM; in the assay on MCF7, > 100 µM; in [1] it was > 100 µM; in assay [3], > 100 µM; in the assay with NCI-H187, 13.9 µM. In addition, the IC50 with SW-620 was 8.04 µM; in the assay on HepG2, > 100 µM. For the same compound, in assay [2], the inhibition turned out to be 38.8%.

For `COc1cc(OCC(O)CN2CCC(=O)CC2)c2c(c1)O[C@@H]1COc3cc(OC)c(OC)cc3[C@]1(O)C2=O` (mixture of isomers), the IC50 in the assay with BT-474 is > 100 µM; in the assay on KB, > 100 µM; in the assay on MCF7 it was 48.6 µM; in assay [1] it was > 100 µM; in assay [3], > 100 µM; in the assay with NCI-H187, > 100 µM. Besides, the IC50 with SW-620 and with HepG2 was > 100 µM in each case. Besides, in [2], the inhibition was found to be 54.2%.

For the compound `COc1cc(OCC(O)CN2CCOCC2)c2c(c1)O[C@@H]1COc3cc(OC)c(OC)cc3[C@]1(O)C2=O` (mixture of isomers), the IC50 in the assay on BT-474 was 0.34 µM; with KB, 26.5 µM; in the assay with MCF7, 31.7 µM; in assay [1], 0.61 µM; in assay [3], > 100 µM; in the assay on NCI-H187, 2.93 µM. The IC50 in the assay on SW-620 came out at 0.73 µM; with HepG2, 0.61 µM. Moreover, the inhibition was found to be 93.5% in assay [2] and 47.1% in assay [6]. Also, the Tm in the assay on Nucleic Acid [4] worked out at 65.1 °C. Moreover, the ΔTm in the assay on Nucleic Acid [5] is 7.8 °C.

Regarding `COc1cc(O)c2c(c1)O[C@@H]1COc3cc(OC)c(OC)cc3[C@]1(O)C2=O`, the IC50 in the assay on BT-474 was > 100 µM; with KB, 13.3 µM; with MCF7 it was 23.7 µM; in [1], > 100 µM; in assay [3], > 100 µM; with NCI-H187, 3.12 µM. The half-inhibitory concentration (IC50) in the assay with SW-620 and in the assay with HepG2 was > 100 µM throughout. In addition, the inhibition in [2] turned out to be 72.1%. The Tm with Nucleic Acid [4] stood at 57.3 °C.
